Reference: ChEMBL document CHEMBL3596186, “Synthesis and biological evaluation of diarylthiazole derivatives as antimitotic and antivascular agents with potent antitumor activity” (Bioorg Med Chem, 2015)
The source made the active and inactive calls. The calls are words filed in the database; no cut-off is given here.

Assays:
HepG2 [1] = assay: Cell cycle arrest in human HepG2 cells assessed as accumulation at G1 phase at 1 uM after 24 hrs by flow cytometry (reference value: 62.74%); format: functional
HepG2 [2] = assay: Cell cycle arrest in human HepG2 cells assessed as accumulation at G2/M phase at 0.2 uM after 24 hrs by flow cytometry (reference value: 11.29%); format: functional
HepG2 [3] = assay: Induction of apoptosis in human HepG2 cells assessed as viable cells at 0.2 uM after 24 hrs by annexin V/propidium iodide staining-based flow cytometry (reference value: 89.8%); format: functional; details: HepG2, 24 h, read-out: Activity
HepG2 [4] = assay: Induction of apoptosis in human HepG2 cells assessed as early apoptotic cells at 1 uM after 24 hrs by annexin V/propidium iodide staining-based flow cytometry (reference value: 0.87%); format: functional
HepG2 [5] = assay: Induction of apoptosis in human HepG2 cells assessed as late apoptotic cells at 1 uM after 24 hrs by annexin V/propidium iodide staining-based flow cytometry (reference value: 3.74%); format: functional
HepG2 [6] = assay: Induction of apoptosis in human HepG2 cells assessed as viable cells at 1 uM after 24 hrs by annexin V/propidium iodide staining-based flow cytometry (reference value: 89.8%); format: functional; details: HepG2, 24 h, read-out: Activity
HepG2 [7] = assay: Induction of apoptosis in human HepG2 cells assessed as late apoptotic cells at 0.2 uM after 48 hrs by annexin V/propidium iodide staining-based flow cytometry (reference value: 3.74%); format: functional
HepG2 [8] = assay: Induction of apoptosis in human HepG2 cells assessed as early apoptotic cells at 0.5 uM after 48 hrs by annexin V/propidium iodide staining-based flow cytometry (reference value: 0.87%); format: functional
HepG2 [9] = assay: Induction of apoptosis in human HepG2 cells assessed as early apoptotic cells at 1 uM after 48 hrs by annexin V/propidium iodide staining-based flow cytometry (reference value: 0.87%); format: functional
HUVEC [10] = assay: Antiproliferative activity against HUVEC after 48 hrs by MTT assay; format: cell-based; details: Homo sapiens
In short: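 HUVECs isolated from umbilical cord veins and grown in EBM-2 with growth factors at 37 °C, 5% CO2. Log-phase cells at 40,000-50,000 cells/mL exposed to a compound dilution series for 48 h. MTT added for 3 h, formazan dissolved in DMSO, absorbance read at 570 nm. IC50 taken from percent growth versus untreated control.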

HUVEC [11] = assay: Antimigratory activity against HUVEC after 24 hrs by phase contrast microscopy; format: functional, cell-based; details: Homo sapiens
In short: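 HUVEC monolayers grown overnight in 6-well plates, scratched with pipet tips, washed twice with PBS, then given fresh EBM2 with vehicle or compound. Imaged by phase contrast at 0 and 24 h (100×). Migrated cells counted manually in 3 separate fields; mean ± SD from three fields.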

HUVEC [12] = assay: Antivascular activity against HUVEC assessed as inhibition of tube formation at 125 to 500 nM after 8 hrs by Matrigel assay; format: functional, cell-based; details: Homo sapiens
In short: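 Wells of prechilled plates coated with Matrigel and solidified 45 min at 37 °C. HUVECs (1 × 10^4) in EBM-2 containing compound (125-500 nM) seeded onto the gel and incubated 8 h at 37 °C. Capillary networks photographed at 100×; tubule numbers and line lengths counted manually.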

Mus musculus [13] = assay: Toxicity in Balb/c athymic nude mouse xenografted with human SKOV3 cells assessed as loss in body weight at 20 to 50 mg/kg, ip administered daily; format: organism-based, SK-OV-3; details: in vivo
In short: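 Female Balb/C athymic nude mice, 5-6 weeks old, carrying s.c. right-flank SK-OV-3 xenografts started from cells in HBSS. At about 100 mm3, groups of 6 received vehicle, 5-FU 10 mg/kg, or test agent i.p. daily. Body weight was measured every two days.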

Mus musculus [14] = assay: Toxicity in Balb/c athymic nude mouse xenografted with human SKOV3 cells assessed as change in feeding and animal behavior at 20 to 50 mg/kg, ip administered daily; format: organism-based, SK-OV-3; details: in vivo
HCT-116 [15] = assay: Antiproliferative activity against human HCT116 cells after 48 hrs by MTT assay; format: functional, cell-based; details: HCT-116, 48 h
In short: (§1)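 HCT116, HepG2, SMMC-7721, SK-OV-3 and A2780s grown in DMEM; A549 and MCF-7 in RPMI-1640; all with 10% FBS and penicillin/streptomycin at 37 °C, 5% CO2. Log-phase cells at 40,000-50,000 cells/mL treated with graded concentrations for 48 h. MTT 3 h, DMSO solubilization, A570. IC50 from percent growth versus untreated control; mean ± SEM of ≥3 independent dose-response experiments.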

[16] = Antiproliferative activity against human A2780S cells after 48 hrs by MTT assay; format: functional, cell-based; details: A2780, 48 h; in short: as §1
MCF7 = assay: Antiproliferative activity against human MCF7 cells after 48 hrs by MTT assay; format: functional, cell-based; details: MCF7, 48 h; in short: as §1
HCT-116 [17] = assay: Cell cycle arrest in human HCT116 cells assessed as accumulation at G2/M phase at 1 uM after 24 hrs by flow cytometry (reference value: 20.36%); format: functional
HCT-116 [18] = assay: Induction of apoptosis in human HCT116 cells assessed as late apoptotic cells at 0.2 uM after 24 hrs by annexin V/propidium iodide staining-based flow cytometry (reference value: 1.71%); format: functional
In short: (§2)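 HCT116 cells treated with compound or DMSO for 24 or 48 h, trypsinized, washed twice in PBS and dual-stained with annexin-V and PI. Analysed by flow cytometry: early apoptotic cells scored as annexin-V+/PI−, late apoptotic cells as annexin-V+/PI+.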

HCT-116 [19] = assay: Induction of apoptosis in human HCT116 cells assessed as necrotic cells at 0.5 uM after 24 hrs by annexin V/propidium iodide staining-based flow cytometry (reference value: 3.49%); format: functional
HCT-116 [20] = assay: Induction of apoptosis in human HCT116 cells assessed as early apoptotic cells at 1 uM after 24 hrs by annexin V/propidium iodide staining-based flow cytometry (reference value: 2.83%); format: functional; in short: as §2
HCT-116 [21] = assay: Induction of apoptosis in human HCT116 cells assessed as early apoptotic cells at 0.5 uM after 48 hrs by annexin V/propidium iodide staining-based flow cytometry (reference value: 2.83%); format: functional; in short: as §2
HCT-116 [22] = assay: Induction of apoptosis in human HCT116 cells assessed as late apoptotic cells at 1 uM after 48 hrs by annexin V/propidium iodide staining-based flow cytometry (reference value: 1.71%); format: functional

IC50 (HCT-116 [15]): 8.4 nM
IC50 (MCF7): 100 nM
SMILES: CCOc1ccc(-c2nc(N)sc2-c2cc(OC)c(OC)c(OC)c2)cc1
Activity (HepG2 [1]): 8.69%
Activity (HepG2 [2]): 19.56%
viability at 0.2 µM (HepG2 [3]): 81.8%
Activity (HepG2 [4]): 25.4%
Activity (HepG2 [5]): 8.34%
viability at 1 µM (HepG2 [6]): 65.4%
Activity (HepG2 [7]): 4.17%
Activity (HepG2 [8]): 65.3%
Activity (HepG2 [9]): 74%
IC50 (HUVEC [10]): 40.2 nM
Activity (HUVEC [11]): Dose-dependent effect
Activity (HUVEC [12]): Active
Activity (Mus musculus [13]): Toxic
Activity (Mus musculus [14]): Non-toxic
IC50 [16]: 16 nM
Activity (HCT-116 [17]): 9.22%
Activity (HCT-116 [18]): 8.08%
Activity (HCT-116 [19]): 3.5%
Activity (HCT-116 [20]): 17.6%
Activity (HCT-116 [21]): 40.3%
Activity (HCT-116 [22]): 32.6%
